Screening data deposited in PubChem BioAssay by several laboratories.
An excerpt weighted towards active compounds, which were near 4.2% of everything screened.
hERG protect – hERG rescue from dofetilide block, primary screen, cell-based, CHO-hERG, FluxOR thallium flux, dofetilide IC70 | 0.51% of 310,000 active | Voltage-gated inwardly rectifying potassium channel KCNH2 (Homo sapiens), Q12809 | dofetilide IC70 present | AID 1511, 2009 | activation (rescue from dofetilide block), less the hit threshold, % at 10 µM;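 active = activation above the mean of controls blocked by dofetilide plus 5 SD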;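 also: thallium influx through hERG after potassium depolarization seen as dye fluorescence rise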
KCNQ1 block – inhibitors of human KCNQ1 channel, primary screen, cell-based, thallium flux, high-throughput; B-score at 10 µM; 1.3% of 310,000 active; CHO-K1 KCNQ1, FluxOR thallium flux fluorescence; hits give high values; Potassium voltage-gated channel subfamily KQT member 1 (Homo sapiens), P51787;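 active = compounds whose thallium flux B-score, printed positive for inhibition, exceeds three library SD while starting fluorescence stays within three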;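 also: channel opened by potassium depolarization with thallium stimulus after 20 min compound exposure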
Target sequence (P51787 whole entry, looked up): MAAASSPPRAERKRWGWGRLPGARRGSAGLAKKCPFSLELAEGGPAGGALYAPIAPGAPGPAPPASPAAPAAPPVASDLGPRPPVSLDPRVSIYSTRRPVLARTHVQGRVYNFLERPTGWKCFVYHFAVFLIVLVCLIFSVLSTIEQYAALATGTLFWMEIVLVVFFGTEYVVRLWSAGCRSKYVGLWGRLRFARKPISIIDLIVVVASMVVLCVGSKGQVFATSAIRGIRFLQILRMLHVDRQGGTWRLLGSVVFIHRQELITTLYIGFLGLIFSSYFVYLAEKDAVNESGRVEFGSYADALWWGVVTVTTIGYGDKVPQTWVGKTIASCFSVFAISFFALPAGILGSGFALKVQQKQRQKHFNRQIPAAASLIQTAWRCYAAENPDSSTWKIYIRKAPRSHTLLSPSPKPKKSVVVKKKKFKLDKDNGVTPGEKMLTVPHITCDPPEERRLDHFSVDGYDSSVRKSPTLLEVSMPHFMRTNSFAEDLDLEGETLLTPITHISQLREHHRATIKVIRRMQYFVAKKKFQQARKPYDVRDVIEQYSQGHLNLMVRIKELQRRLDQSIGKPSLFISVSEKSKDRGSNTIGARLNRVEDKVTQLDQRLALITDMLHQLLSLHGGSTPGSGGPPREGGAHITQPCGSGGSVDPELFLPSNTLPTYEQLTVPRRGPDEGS
KCC2 mod – KCC2 cotransporter modulators, thallium flux, primary screen, cell-based, HEK293 KCC2, FluoZin-2 fluorescence, MLSMR; Solute carrier family 12 member 5 (Homo sapiens), Q9H2X9; AID 1456, 2008; KCC2 cells, thallium flux FluoZin-2 fluorescence; 2.2% of 190,000 active; B-score of Tl+ flux slope (higher = more flux/activation; lower = inhibition) at 10 µM;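 active = thallium flux slope and its plate-corrected score both differing from the plate sample mean at a set confidence after two filtering rounds, in either direction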;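 also: slope of fluorescence scaled to starting intensity during 10 to 20 s after thallium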
KCNQ1 pot – potentiators or activators of KCNQ1 channel, primary screen, cell-based, thallium flux, high-throughput. Potassium voltage-gated channel subfamily KQT member 1 (Homo sapiens), P51787. CHO-K1 KCNQ1, thallium flux FluxOR fluorescence; hits give high values. B-score at 10 µM. 0.35% of 310,000 active. AID 2648, 2010;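 active = fluorescence ratio B-score, a plate-corrected score, at least three library SD, with initial intensity B-score within 5 SD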
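assay system = CHO-K1 cells stably expressing KCNQ1 | medium = assay buffer, equal DMSO in all wells | timing = 37 °C overnight plating, 90-min dark dye load, 20-min compound pretreatment | measured by = kinetic FluxOR thallium fluorescence, 10-s 1-Hz baseline, 110-s post-stimulus read | measure = fluorescence change relative to baseline, converted to B score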
AI-2 QS modul – Vibrio harveyi AI-2 quorum sensing modulators, primary screen, JMH597 strain, luminescence/OD600 ratio | Vibrio harveyi JMH597 AI-2 luminescence/OD600 ratio, 9 h; hits give low values; strain lacks LuxN and CqsS sensors; 0 = neutral-control median | activity change, % at 7.5 µM | 0.4% of 300,000 active | AID 2094, 2009; in the data active = activity change below about -75%, passing the limit was not always enough; inconclusive = no clear call, values can overlap the other calls;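 also: luminescence divided by OD600 gain over 9 h not by final OD600 alone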
Mot1-301 SUMO – yeast Mot1-301 growth rescue at high temperature, primary screen, SUMOylation pathway inhibitor project, S. cerevisiae, ATP luminescence, 38.5C | growth rescue, % at 18.8 µM | 1% of 320,000 active | S. cerevisiae Mot1-301 growth rescue; percent above DMSO median, 100 means doubled;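 active = every valid replicate shows activation above 250% relative to neutral control wells; inactive = the rest, any valid replicate at or below 250%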;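 also: OY570 slx delta 5 strain wells were the positive control but not used for scaling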
KCC2 secondary – KCC2 modulators in sodium-free buffer, confirmation, cell-based, HEK293 KCC2, thallium flux, secondary assay; shares compounds with KCC2 mod; FluoZin2 fluorescence; hits give high values; normalised thallium flux (F/F0 slope) at 10 µM; 15% of 3,700 active;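 active = thallium flux slope above the same plate's solvent-only control mean plus 3 SD; inconclusive = the two replicate wells disagree; inactive = no significant difference from solvent-only control wells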
KCC2 bumet counter – thallium flux persisting under bumetanide in KCC2 cells, confirmation, counter-screen for KCC2 modulator project, cell-based, HEK293 KCC2, FluoZin2, secondary assay 3; shares compounds with KCC2 mod; HEK293-KCC2 + bumetanide/ouabain; hits give high values; normalized thallium flux at 10 µM; 49% of 3,700 active;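 active = thallium entry rate above the same plate's blocked-transporter control wells by more than 3 SD; inconclusive = the two repeat wells disagree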;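 also: raw slope of fluorescence over initial fluorescence between 10 and 20 s after thallium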
KCC2 sec2 – KCC2 modulators without ouabain present, confirmation, cell-based, HEK293 KCC2, thallium flux, FluoZin2, secondary assay 2. shares compounds with KCC2 mod. thallium flux FluoZin2 fluorescence; actives lie on both sides; F/F0 rise rate, 10–20 s post-thallium. normalized thallium flux at 10 µM. 23% of 3,700 active;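 active = thallium flux slope more than 3 SD above or below the plate's solvent-only control mean, mostly below; inconclusive = the two repeat wells disagreed; inactive = no significant shift from solvent-only controls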;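 also: raw slope with 0.1% DMSO as baseline and bumetanide as block control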
HEK293 Tl flux – thallium flux modulation in parental HEK cells, confirmation, counter-screen for KCC2 modulator project, cell-based, counterscreen 1; shares compounds with KCC2 mod; HEK293 parental cells, thallium flux FluoZin2, ouabain; baseline-ratio fluorescence slope, 10–20 s after thallium; thallium flux rate (normalised fluorescence) at 10 µM; 46% of 3,700 active; AID 1716, 2009;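 active = thallium flux rate significantly above the same plate's solvent-only control wells, beyond their mean plus 3 SD; inconclusive = the two replicate wells gave conflicting results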
KCC2 retest ouab – KCC2 inhibitors and activators, ouabain retest, confirmation, HEK-KCC2 cells. shares compounds with KCC2 mod. HEK293-KCC2, thallium flux FluoZin2 fluorescence; bidirectional: low = inhibitor, high = activator. raw Tl+ flux slope (below DMSO = inhibition, above = activation) at 10 µM. 48% of 3,700 active. AID 1717, 2009;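 active = thallium flux slope beyond 3 SD from same-plate DMSO control mean in most replicates, usually higher, sometimes lower; inconclusive = repeat tests gave conflicting results; inactive = no significant difference from controls in most replicates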;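 also: slope of initial-normalized fluorescence between seconds 10 and 20 after thallium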
HEK counter2 – native HEK Tl+ uptake effects, second counter-screen – HEK cells, counterscreen 2, counter-screen for KCC2 modulator project, confirmation; shares compounds with KCC2 mod; HEK293 parental, thallium flux FluoZin-2 fluorescence slope; thallium flux slope at 10 µM; 33% of 3,700 active; AID 1718, 2009;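 active = thallium flux slope above the same plate's solvent-control mean plus 3 SD in both duplicate wells; inconclusive = duplicate wells that disagreed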;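 also: run without ouabain in cells lacking the KCC2 cotransporter; slope of fluorescence scaled to its starting value between 10 and 20 s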
Starred values were filed as active, the others as inactive; i = inactive; ? = inconclusive; / = no result shown.

SMILES | hERG protect | KCNQ1 block | KCC2 mod | KCNQ1 pot | AI-2 QS modul | Mot1-301 SUMO | KCC2 secondary | KCC2 bumet counter | KCC2 sec2 | HEK293 Tl flux | KCC2 retest ouab | HEK counter2
COc1ccccc1OC(C)C(=O)N(Cc1ccco1)C1CCS(=O)(=O)C1 (configuration not stated) | -9 | i | / | i | 30 | 161 | / | / | / | / | / | /
COC(=O)CCCC1=CC2=C(c3ccccc3)C(=O)C(C)(OC(=O)C3CCCC3)C(=O)C2=CN1Cc1ccc2c(c1)OCO2 (configuration not stated) | -11 | i | -1.7 | i | 29 | 7 | / | / | / | / | / | /
Cn1nccc1C(=O)N1CCOCC1 | -7 | i | / | i | -3 | 15 | / | / | / | / | / | /
COc1ccc(-c2nc3n(n2)C(c2ccncc2)C(C(N)=O)=C(C)N3)cc1 (configuration not stated) | -13 | i | 11* | i | -1 | -2 | 0.0081 | 0.007 | 0.032 | 0.008 | 0.022 | 0.011
N#Cc1cc(C(=O)c2cc(Cl)ccc2O)cn(-c2ccccc2)c1=O | -5 | i | -5* | i | 14 | 1 | 0.0097 | 0.0052 | 0.034 | 0.0075 | 0.025 | 0.01
CCOc1ccc(NC(=S)NC(=O)/C=C/c2ccc(C)cc2)c([N+](=O)[O-])c1 | -4 | i | -0.24 | i | 16 | 10 | / | / | / | / | / | /
COc1ccc(C2=NN(C(=O)c3cccs3)C(O)(C(F)(F)F)C2)cc1 (configuration not stated) | -6 | i | 4.9* | i | 25 | -12 | ? | 0.0093* | 0.033 | ? | 0.022 | 0.011
O=C(CN1CCN(S(=O)(=O)c2ccccc2)CC1)Nc1ccc2c(c1)CCC2 | -11 | i | 6.2* | i | 18 | 48 | 0.0065 | 0.0048 | ? | 0.0076 | 0.017 | 0.011
CC(C)Oc1ccc(/C(O)=C2/C(=O)C(=O)N(CCN3CCNCC3)C2c2cccc([N+](=O)[O-])c2)cc1 (configuration not stated) | -8 | i | / | i | / | 2 | / | / | / | / | / | /
COc1ccc(C(=O)NC(=S)N(C)Cc2ccccc2)cc1Br | -6 | i | 11* | i | 39 | 3 | 0.0079 | 0.019* | 0.037 | 0.022* | 0.044* | 0.016*
CN(CCO)CCC(=O)NC1(C)CS(=O)(=O)CC1S(=O)(=O)O (configuration not stated) | -13 | i | 1.1 | i | 3 | 1 | / | / | / | / | / | /
Cc1cc(C)n(C(=O)/C(C#N)=N/Nc2cc(Cl)cc(Cl)c2)n1 | -20 | 8* | -7.7* | i | -7 | / | ? | ? | 0.033 | 0.0037 | 0.014* | 0.011
COc1ccc(Cl)cc1C(=O)N(Cc1nc(-c2cccc(C)c2)no1)C(C)C | -11 | i | -0.0064 | i | 16 | -3 | / | / | / | / | / | /
CC[n+]1c(/C=C(/C)SC)sc2ccccc21 | -4 | i | 0.16 | i | 10 | 76 | / | / | / | / | / | /
Cc1ccc(CS/C(Nc2ccccc2C)=C(\C#N)C(N)=O)c(C)c1 | -7 | i | 0.43 | i | 28 | -3 | / | / | / | / | / | /
O=C(CSc1nc(=O)n2ccccc2n1)NCc1ccc(F)cc1 | -11 | i | / | i | 30 | -10 | / | / | / | / | / | /
CC(=O)SCC(=O)N=c1sc2cc(F)ccc2n1C | -1 | i | / | i | 22 | -19 | 0.0069 | 0.0059* | 0.03 | ? | 0.019 | 0.011
CC(=O)n1cc([C@H]2C=C(C(=O)NCc3ccccc3)O[C@@H](OCCCCO)C2)c2ccccc21 | -13 | i | -1.5 | i | 18 | 30 | / | / | / | / | / | /
S=C(Nc1ccccn1)Nc1ccccc1Cl | -10 | i | 5* | i | 16 | 1 | 0.0079 | 0.014* | 0.029 | 0.0082* | ? | 0.0093
O=C(NCCS(=O)(=O)NCc1ccc2c(c1)OCO2)c1ccccc1 | -8 | i | / | i | 13 | -1 | / | / | / | / | / | /
O=C(COC(=O)c1ccc(Cl)cc1O)NC(=O)C1CCCCC1 | -7 | i | 0.66 | i | 23 | -10 | / | / | / | / | / | /
Cc1ccc(C(=O)NC(=S)N2CCN(C)CC2)cc1 | -10 | i | 1.8 | i | / | -14 | / | / | / | / | / | /
COCCN(Cc1ccccc1)C(=O)C1CCN(C(=O)Nc2ccccc2)CC1 | / | / | / | / | / | 4 | / | / | / | / | / | /
Cc1cccc(NC(=O)c2cc3cc([N+](=O)[O-])ccc3s2)n1 | -14 | i | -0.81 | i | -3 | 22 | / | / | / | / | / | /
O=C(NNC(=O)c1ccc(Cl)cc1Cl)c1csc(-c2cccnc2)n1 | -4 | i | 8.1* | i | 41 | 9 | 0.0059 | 0.018* | 0.033 | 0.015* | ? | 0.018*
Cc1ccsc1/C=N/n1c(-c2ccncc2)n[nH]c1=S | -5 | i | 0.51 | i | 22 | 638 | / | / | / | / | / | /
CCN(CC(=O)NCc1cccs1)C(=O)c1ccc(OC)c(OC)c1 | -4 | i | / | i | 1 | 56 | / | / | / | / | / | /
COc1ccccc1-c1nnc2sc(COc3ccc(F)cc3)nn12 | -10 | i | -3.9* | i | 28 | 4 | 0.0066 | 0.0048 | ? | 0.0059* | 0.015* | ?
CCCn1c2ccccc2c2cnn(CC(=O)NCCCN3C(C)CCCC3C)c(=O)c21 (configuration not stated) | -8 | i | / | i | -8 | -8 | / | / | / | / | / | /
